From ChEMBL document CHEMBL4680100, “Revisiting the SAR of the Antischistosomal Aryl Hydantoin (Ro 13-3978)” (J Med Chem, 2016)
≈ marks a conversion by molar mass, not a printed value.

Tests used:
[1] = Octanol/water partition coefficient, logD of the compound at pH 7.4 by HPLC analysis
Albumin = Albumin (Homo sapiens, UniProt P02768); experiment: Protein binding in immobilized human serum albumin by HPLC analysis; assay type: ADME; settings: isolated protein
Summary of the method: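 Binding estimated from gradient HPLC retention on a human albumin column, correlated against standard compounds of known protein binding.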

[2] = Kinetic solubility of the compound in 0.01 M HCl at pH 2 by nephelometry; assay type: physicochemical; settings: read-out: Kinetic_solubility
[3] = Kinetic solubility of compound at pH 6.5 phosphate buffer by nephelometry; assay type: physicochemical; settings: read-out: Kinetic_solubility
[4] = Intrinsic clearance in human liver microsome in presence of NADPH-regenerating system incubated over 60 mins by LC-MS analysis; settings: microsomes, 1 h
[5] = Intrinsic clearance in mouse liver microsome in presence of NADPH-regenerating system incubated over 60 mins by LC-MS analysis; settings: microsomes, 1 h
Schistosoma mansoni = experiment: Antischistosomal activity against Schistosoma mansoni infected in NMRI mouse assessed as reduction in total worm burden at 100 mg/kg, po administered as single dose starting on day 49 post-infection and measured at 28 days post treatment relative to control; assay type: functional; set-up: scale not given: the % may be the effect or the level left; settings: time 28 day
Summary of the method: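 S. mansoni-infected NMRI mice treated on day 49 post-infection with a single oral dose, dissolved or suspended in 7% v/v Tween 80, 3% v/v ethanol (10 mL/kg), five mice per group. Sacrificed and dissected 28 d post-treatment; worms counted to give total worm burden reduction versus untreated controls. Kruskal–Wallis test on medians, treatment versus control.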

L6 = experiment: Cytotoxicity against rat L6 cells assessed as reduction in cell viability at up to 30 uM; assay type: cell-based
Androgen receptor = target: T1, Androgen receptor (Homo sapiens, UniProt P10275)
T1 sequence (P10275 whole entry): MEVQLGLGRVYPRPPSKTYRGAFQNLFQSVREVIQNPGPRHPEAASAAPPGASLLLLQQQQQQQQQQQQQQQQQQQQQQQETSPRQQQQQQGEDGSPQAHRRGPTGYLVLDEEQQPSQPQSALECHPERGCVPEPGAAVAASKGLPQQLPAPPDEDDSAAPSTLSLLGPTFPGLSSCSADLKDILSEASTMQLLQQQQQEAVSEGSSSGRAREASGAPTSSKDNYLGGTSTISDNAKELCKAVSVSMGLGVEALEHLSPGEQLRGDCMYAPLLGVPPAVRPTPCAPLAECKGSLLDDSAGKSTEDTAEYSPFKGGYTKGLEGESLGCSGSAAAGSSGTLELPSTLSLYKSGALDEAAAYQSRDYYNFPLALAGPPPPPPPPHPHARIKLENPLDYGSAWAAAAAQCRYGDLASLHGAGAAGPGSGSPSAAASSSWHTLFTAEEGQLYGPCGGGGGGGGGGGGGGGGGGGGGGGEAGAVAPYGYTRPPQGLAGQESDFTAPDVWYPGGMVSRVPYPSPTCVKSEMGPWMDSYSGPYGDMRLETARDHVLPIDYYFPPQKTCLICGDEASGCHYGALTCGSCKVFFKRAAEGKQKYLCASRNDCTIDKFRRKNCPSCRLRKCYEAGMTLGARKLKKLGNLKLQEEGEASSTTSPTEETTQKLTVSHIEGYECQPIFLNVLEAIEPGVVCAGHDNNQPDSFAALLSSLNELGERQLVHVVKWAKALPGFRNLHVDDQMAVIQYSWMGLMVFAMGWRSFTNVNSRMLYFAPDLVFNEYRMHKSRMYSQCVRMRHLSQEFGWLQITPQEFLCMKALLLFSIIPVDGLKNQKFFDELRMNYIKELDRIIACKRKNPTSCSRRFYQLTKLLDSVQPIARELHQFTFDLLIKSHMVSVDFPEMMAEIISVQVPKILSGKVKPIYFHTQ

Sequence of Albumin (P02768 whole entry): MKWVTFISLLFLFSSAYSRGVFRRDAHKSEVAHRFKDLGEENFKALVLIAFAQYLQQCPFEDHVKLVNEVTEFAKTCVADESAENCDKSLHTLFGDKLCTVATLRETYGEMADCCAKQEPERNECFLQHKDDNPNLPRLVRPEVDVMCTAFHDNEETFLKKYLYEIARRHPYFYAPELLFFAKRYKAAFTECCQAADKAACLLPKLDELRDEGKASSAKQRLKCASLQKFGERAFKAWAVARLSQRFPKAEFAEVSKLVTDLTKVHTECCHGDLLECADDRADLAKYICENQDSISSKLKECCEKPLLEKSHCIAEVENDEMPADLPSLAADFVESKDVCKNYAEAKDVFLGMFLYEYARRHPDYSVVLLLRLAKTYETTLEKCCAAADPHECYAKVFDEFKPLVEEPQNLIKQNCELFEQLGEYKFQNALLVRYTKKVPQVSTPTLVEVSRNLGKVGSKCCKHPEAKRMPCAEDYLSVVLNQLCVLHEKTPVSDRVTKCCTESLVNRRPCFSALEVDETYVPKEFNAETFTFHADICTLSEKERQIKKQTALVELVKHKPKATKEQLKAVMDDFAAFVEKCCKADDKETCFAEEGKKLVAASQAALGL

Structure (SMILES)	logD [1]	PPB (Albumin)	solubility kinetic [2]	solubility kinetic [3]	CLH [4]	CLH [5]	Activity (Schistosoma mansoni)	Activity (L6)	IC50 (Androgen receptor)
CC(C)(NC(=O)Nc1ccc(F)c(C(F)(F)F)c1)C(=O)O	1.1	94.3%	25 µg/mL (≈ 81.1 µM)	> 100 µg/mL	< 7 µL/min/mg	< 7 µL/min/mg	67%	Non-Toxic	3.1 µM
CC1(C)NC(=O)N(c2ccc(C(F)(F)F)nc2)C1=O	1.8	18.3%	> 100 µg/mL	> 100 µg/mL	< 7 µL/min/mg	< 7 µL/min/mg	0%	Non-Toxic	> 10 µM
CC1(C)NC(=O)N(Cc2ccc(F)c(C(F)(F)F)c2)C1=O	2.9	82.1%	50 µg/mL (≈ 164 µM)	> 100 µg/mL	17 µL/min/mg	11 µL/min/mg	56%	Non-Toxic	4.2 µM
O=C1NC2(CCCCC2)C(=O)N1c1ccc(F)c(C(F)(F)F)c1	3.5	74.9%	3.1 µg/mL (≈ 9.39 µM)	3.1 µg/mL (≈ 9.39 µM)	25 µL/min/mg	122 µL/min/mg	42%	Non-Toxic	4.2 µM
Cc1ccc(N2C(=O)NC(C)(C)C2=O)cc1C(F)(F)F	2.8	64.8%	> 100 µg/mL	> 100 µg/mL	< 7 µL/min/mg	16 µL/min/mg	4.8%	Non-Toxic	> 10 µM
CC1(C)NC(=O)N(c2ccc(Cl)c(C(F)(F)F)c2)C1=O	3	79.6%	> 100 µg/mL	> 100 µg/mL	< 7 µL/min/mg	< 7 µL/min/mg	75%	Non-Toxic	1.3 µM
CC1(C)NC(=O)C(c2ccc(F)c(C(F)(F)F)c2)C1=O (stereo unspecified)	0.5	93.3%	25 µg/mL (≈ 86.4 µM)	> 100 µg/mL	< 7 µL/min/mg	< 7 µL/min/mg	0%	Non-Toxic	> 10 µM
CC1(C)NC(=O)N(c2cnccn2)C1=O	0.3	5.8%	> 100 µg/mL	> 100 µg/mL	< 7 µL/min/mg	< 7 µL/min/mg	42%	Non-Toxic	> 10 µM
CC1(C)C(=O)N(c2ccc(F)c(C(F)(F)F)c2)C(=O)N1CC#N	3.4	48.2%	25 µg/mL (≈ 75.9 µM)	25 µg/mL (≈ 75.9 µM)	–	–	91%	Non-Toxic	0.29 µM
CC1(C)NC(=O)N(c2cccnc2)C1=O	0.2	6.6%	> 100 µg/mL	> 100 µg/mL	< 7 µL/min/mg	< 7 µL/min/mg	38%	Non-Toxic	9.6 µM
CC1(C)CNC(=O)N(c2ccc(F)c(C(F)(F)F)c2)C1=O	2.5	21.5%	12.5 µg/mL (≈ 41.1 µM)	12.5 µg/mL (≈ 41.1 µM)	9 µL/min/mg	15 µL/min/mg	19%	Non-Toxic	6.9 µM
CC1(C)CN(c2ccc(F)c(C(F)(F)F)c2)C(=O)N1	3.2	78.3%	12.5 µg/mL (≈ 45.3 µM)	12.5 µg/mL (≈ 45.3 µM)	< 7 µL/min/mg	30 µL/min/mg	59%	Non-Toxic	8.1 µM
O=C1C2CCCN2C(=O)N1c1ccc(F)c(C(F)(F)F)c1 (stereo unspecified)	3	46%	25 µg/mL (≈ 82.7 µM)	25 µg/mL (≈ 82.7 µM)	30 µL/min/mg	144 µL/min/mg	0%	Non-Toxic	3.5 µM
CC1(C)NC(=O)N(c2ccnc3ccccc23)C1=O	1.2	16.9%	> 100 µg/mL	> 100 µg/mL	< 7 µL/min/mg	< 7 µL/min/mg	17%	Non-Toxic	1.3 µM
CC1(C)NC(=O)N(c2ccncc2)C1=O	–	6.7%	50 µg/mL (≈ 244 µM)	> 100 µg/mL	< 7 µL/min/mg	11 µL/min/mg	1.8%	Non-Toxic	3.8 µM
CC1(C)C(=O)NC(=O)N1c1ccc(F)c(C(F)(F)F)c1	2.5	67.1%	25 µg/mL (≈ 86.1 µM)	25 µg/mL (≈ 86.1 µM)	< 7 µL/min/mg	< 7 µL/min/mg	0%	Non-Toxic	2.8 µM
CC1(C)CC(=O)N(c2ccc(F)c(C(F)(F)F)c2)C1=O	3.4	42.5%	12.5 µg/mL (≈ 43.2 µM)	12.5 µg/mL (≈ 43.2 µM)	11 µL/min/mg	10 µL/min/mg	42%	Non-Toxic	0.91 µM
CC1(C)OC(=O)N(c2ccc(F)c(C(F)(F)F)c2)C1=O	3.7	58.1%	3.1 µg/mL (≈ 10.6 µM)	3.1 µg/mL (≈ 10.6 µM)	12 µL/min/mg	12 µL/min/mg	11%	Non-Toxic	2.1 µM
O=C1CNC(=O)N1c1ccc(F)c(C(F)(F)F)c1	2	43.6%	> 100 µg/mL	> 100 µg/mL	< 7 µL/min/mg	13 µL/min/mg	0%	Non-Toxic	0.26 µM
CC1(CO)NC(=O)N(c2ccc(F)c(C(F)(F)F)c2)C1=O (stereo unspecified)	1.9	34.3%	25 µg/mL (≈ 81.6 µM)	25 µg/mL (≈ 81.6 µM)	< 7 µL/min/mg	< 7 µL/min/mg	0%	Non-Toxic	4.8 µM
CC1(C)CC(=O)N(c2ccc(F)c(C(F)(F)F)c2)C(=O)N1	2.4	15%	25 µg/mL (≈ 82.2 µM)	25 µg/mL (≈ 82.2 µM)	< 7 µL/min/mg	< 7 µL/min/mg	51%	Non-Toxic	> 10 µM
CC1(C)NC(=O)N(c2ccc(F)c(C#N)c2)C1=O	1.7	14.6%	> 100 µg/mL	> 100 µg/mL	< 7 µL/min/mg	< 7 µL/min/mg	10%	Non-Toxic	3.7 µM
CC1(C)NC(=O)N(c2ccc([N+](=O)[O-])c(C(F)(F)F)c2)C1=O [NILUTAMIDE]	3	70.3%	50 µg/mL (≈ 158 µM)	50 µg/mL (≈ 158 µM)	< 7 µL/min/mg	< 7 µL/min/mg	31%	–	–
O=C(C1CCCCC1)N1CC(=O)N2CCc3ccccc3C2C1 (stereo unspecified) [PRAZIQUANTEL]	3	–	> 100 µg/mL	> 100 µg/mL	–	–	18%	–	–
